Data reported in ChEMBL document CHEMBL1128240, “Studies on new acidic azoles as glucose-lowering agents in obese, diabetic db/db mice” (J Med Chem, 1995).
The source made the active and inactive calls. The rule behind the calls is not given here.

Key:
Mus musculus [1] = assay: Percentage change in plasma glucose concentration of drug treated mice relative to vehicle controls at 100 mg/kg (once daily perorally x 4) in groups of db/db mice; NA = not active; format: functional, organism-based; parameters: dose 100 mg/kg
In short: (§1)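 Male C57BL/KsJ db/db mice (2-7 months, 35-60 g), 4 h fasted baseline tail blood on day 1; extremes excluded, randomized into groups (N = 4-6) of equal mean glucose. Dosed po as suspension in 2% Tween 80/saline on afternoons of days 1-3 (fed) and day 4 after 3 h fast. Plasma glucose (Abbott VP analyzer) 2 and 4 h post-dose, mean versus day-1 baseline; ANOVA with one-sided Dunnett's test against vehicle.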

Mus musculus [2] = assay: percentage change in plasma glucose concentration of drug treated mice relative to vehicle controls at 20 mg/kg (once daily perorally x 4) in groups of db/db mice compared to vehicle control; format: functional; details: route oral; in short: as §1
Mus musculus [3] = assay: percentage change in plasma glucose concentration of drug treated mice relative to vehicle controls at 100 mg/kg (once daily perorally x 4) in groups of db/db mice compared to vehicle control; format: functional; details: route oral; in short: as §1
Mus musculus [4] = assay: percentage change in plasma glucose concentration of drug treated mice relative to vehicle controls at 20 mg/kg (once daily perorally x 4) in groups of db/db mice; NA = not active; format: functional, organism-based; parameters: dose 20 mg/kg; in short: as §1
Mus musculus [5] = assay: percentage change in plasma glucose concentration of drug treated mice relative to vehicle controls at 5 mg/kg (once daily perorally x 4) in groups of db/db mice; not active, generally less than -15% change; format: functional, organism-based; parameters: dose 5 mg/kg; in short: as §1
Mus musculus [6] = assay: percentage change in plasma glucose concentration of drug treated mice relative to vehicle controls at 100 mg/kg (once daily perorally x 4) in groups of db/db mice; NA= not active; format: functional, organism-based; parameters: dose 100 mg/kg; in short: as §1
Mus musculus [7] = assay: percentage change in plasma glucose concentration of drug treated mice relative to vehicle controls at 53 mg/kg (once daily perorally x 4) in groups of db/db mice; NA = not active; format: functional, organism-based; parameters: dose 53 mg/kg; in short: as §1
Mus musculus [8] = assay: percentage change in plasma glucose concentration of drug treated mice relative to vehicle controls at 20 mg/kg (once daily perorally x 4) in groups of db/db mice; Not active; format: functional, organism-based; parameters: dose 20 mg/kg; in short: as §1
[9] = Dissociation constant measured by potentiometric titration (in duplicate) in 1:1 dioxane-water using a Fisher accumet pH meter model 630 and a Perkin-Elmer chart recorder model 56.; format: physicochemical
In short: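 Apparent pKa from potentiometric titration with 0.1 N NaOH in dioxane–water (1:1). Sample concentration 0.2 mM, solvent 30 mL, 25 °C, titrant flow 0.17 mL/min. Value is the average of two runs. The system was conditioned and checked in duplicate against piperazine, allantoin, barbituric acid and ciglitazone standards.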

[10] = Partition coefficient (logP); format: physicochemical; details: octanol/water
In short: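 Manual shake-flask octanol/aqueous partition. Buffer was 0.01 M K2HPO4 at pH 7.4. Sample was shaken 1 min, equilibrated 4 h, and phases separated and centrifuged. Each phase was quantified by reverse-phase C18 HPLC (acetonitrile/0.01 M […] pH 3.5, 214 nm). Average of at least two runs.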

Mus musculus [11] = assay: percentage change in plasma glucose concentration of drug treated mice relative to vehicle controls at 27 mg/kg (once daily perorally x 4) in groups of db/db mice; NA = not active; format: functional, organism-based; parameters: dose 27 mg/kg; in short: as §1
Mus musculus [12] = assay: percentage change in plasma glucose concentration of drug treated mice relative to vehicle controls at 73 mg/kg (once daily perorally x 4) in groups of db/db mice compared to vehicle control; format: functional; details: route oral; in short: as §1
Mus musculus [13] = assay: percentage change in plasma glucose concentration of drug treated mice relative to vehicle controls at 100 mg/kg (once daily perorally x 4) in groups of db/db mice; Not active; format: functional, organism-based; parameters: dose 100 mg/kg; in short: as §1
Mus musculus [14] = assay: percentage change in plasma glucose concentration of drug treated mice relative to vehicle controls at 20 mg/kg (once daily perorally x 4) in groups of db/db mice; format: functional; details: route oral; in short: as §1
Mus musculus [15] = assay: Percentage change in plasma glucose concentration of drug treated mice relative to vehicle controls at 20 mg/kg (once daily perorally x 4) in groups of db/db mice; NA = not active
Mus musculus [16] = assay: percentage change in plasma glucose concentration of drug treated mice relative to vehicle controls at 5 mg/kg (once daily perorally x 4) in groups of db/db mice; format: functional; details: route oral; in short: as §1
Mus musculus [17] = assay: percentage change in plasma glucose concentration of drug treated mice relative to vehicle controls at 100 mg/kg (once daily perorally x 4) in groups of db/db mice; format: functional; details: route oral; in short: as §1

## O=[N+]([O-])c1ccc(-c2n[nH]c(O)c2Cc2ccc3ccccc3c2)cc1
Mus musculus [1]
  Change: inactive

## Cc1n[nH]c(O)c1Cc1ccc2c(c1)OCCO2
Mus musculus [2]
  Change: -21%

## Cc1onc(O)c1Cc1ccc2ccccc2c1
Mus musculus [3]
  Change: -48%
Mus musculus [2]
  Change: -25%

## COC(=O)C(=O)/C=C(\O)c1ccc2ccccc2c1
Mus musculus [3]
  Change: -37%

## Cc1n[nH]c(O)c1Cc1cccc2ccccc12
Mus musculus [4]
  Change: inactive

## CCc1n[nH]c(O)c1Cc1ccc2ccccc2c1
Mus musculus [5]
  Change: Not significant
Mus musculus [2]
  Change: -32%

## Cc1noc(O)c1Cc1ccc2ccccc2c1Br
Mus musculus [4]
  Change: inactive

## CCCc1o[nH]c(=O)c1Cc1ccc2ccccc2c1
Mus musculus [4]
  Change: inactive

## Oc1[nH]nc(C(F)(F)C(F)(F)C(F)(F)F)c1Cc1ccc2ccccc2c1
Mus musculus [6]
  Change: inactive

## Cc1n[nH]c(O)c1Cc1nc2ccccc2o1
Mus musculus [7]
  Change: inactive

## Oc1n[nH]nc1Cc1ccc2ccccc2c1
Mus musculus [1]
  Change: inactive

## O=C1NC(=O)C(Cc2ccc3ccccc3c2)=C1O
Mus musculus [8]
  Change: inactive

## Oc1[nH]nc(-c2ccccc2)c1Cc1ccc2ccccc2c1
Mus musculus [1]
  Change: inactive

## c1ccc2cc(Cc3nnn[nH]3)ccc2c1
[9]
  pKa: 5.77
Mus musculus [8]
  Change: inactive
[10]; read-out: logP
  logP: 0.72

## Oc1[nH]ncc1Cc1ccc2ccccc2c1
Mus musculus [11]
  Change: inactive

## Oc1nnnn1Cc1ccc2ccccc2c1
Mus musculus [1]
  Change: inactive

## Nc1n[nH]c(O)c1Cc1ccc2ccccc2c1
Mus musculus [12]
  Change: -27%

## O=C(O)C(=O)/C=C(\O)c1ccc2ccccc2c1
Mus musculus [3]
  Change: -28%

## O=C(O)CCc1ccc2ccccc2c1
[9]
  pKa: 6.52
Mus musculus [13]
  Change: inactive
[10]; read-out: logP
  logP: 1.09

## Oc1[nH]nc2c1CCc1ccccc1-2
Mus musculus [1]
  Change: inactive

## C[n+]1nn(Cc2ccccc2)c([O-])c1Cc1ccc2ccccc2c1
Mus musculus [6]
  Change: inactive

## Oc1n[nH]c(O)c1Cc1ccc2ccccc2c1
Mus musculus [1]
  Change: inactive

## CC1(COc2ccc(CC3SC(=O)NC3=O)cc2)CCCCC1 (stereo not given) [CIGLITAZONE]
Mus musculus [3]
  Change: -28%
[9]
  pKa: 7.8
[10]
  logP: 3.61

## COCc1noc(O)c1Cc1ccc2ccccc2c1
Mus musculus [1]
  Change: inactive

## COC(=O)c1cc(-c2ccc3ccccc3c2)[nH]n1
Mus musculus [1]
  Change: inactive

## Cc1n[nH]c(O)c1CSc1nc2ccccc2[nH]1
Mus musculus [6]
  Change: inactive

## Cc1c(Cc2ccc3ccccc3c2)o[nH]c1=O
Mus musculus [1]
  Change: inactive

## Oc1[nH]nc(C(F)(F)C(F)(F)F)c1Cc1ccc2ccccc2c1
Mus musculus [1]
  Change: inactive

## COCc1n[nH]c(O)c1Cc1ccc2ccccc2c1
Mus musculus [3]
  Change: -39%
Mus musculus [4]
  Change: inactive

## Oc1[nH]nc(C(F)(F)F)c1Cc1ccccc1
Mus musculus [3]
  Change: -33%
Mus musculus [14]
  Change: -18%

## Cc1o[nH]c(=O)c1Cc1ccc2ccccc2c1Br
Mus musculus [4]
  Change: inactive

## Oc1c(Cc2ccc3ccccc3c2)nnn1Cc1ccccc1
Mus musculus [1]
  Change: inactive

## Oc1onc(-c2ccccc2)c1Cc1ccc2ccccc2c1
Mus musculus [1]
  Change: inactive

## NNc1n[nH]c(O)c1Cc1ccc2ccccc2c1
Mus musculus [1]
  Change: inactive

## CC(C)c1n[nH]c(O)c1Cc1ccc2ccccc2c1
Mus musculus [3]
  Change: -30.4%

## Cc1n[nH]c(O)c1Cc1ccc2ccccc2c1Br
Mus musculus [14]
  Change: -20%

## Oc1cc(CSc2ccc3ccccc3c2)no1
Mus musculus [1]
  Change: inactive

## Oc1cc(C23CC4CC(CC(C4)C2)C3)n[nH]1
Mus musculus [15]
  Change: inactive

## Oc1[nH]nc(C(F)(F)F)c1Cc1ccc2c(c1)CCC(Cc1ccccc1)O2 (stereo not given)
Mus musculus [1]
  Change: inactive

## Oc1[nH]nc(C(F)(F)F)c1Cc1ccc2c(c1)OCO2
Mus musculus [2]
  Change: -38%

## Oc1[nH]nc(C(F)(F)F)c1Cc1ccc2ccccc2c1
Mus musculus [16]
  Change: -16%

## Cn1nnc(O)c1Cc1ccc2ccccc2c1
Mus musculus [4]
  Change: inactive
[9]
  pKa: 9.11
[10]; read-out: logP
  logP: 2.12

## Oc1[nH]nc2c1CCc1sccc1-2
Mus musculus [1]
  Change: inactive

## Oc1cc(Cc2ccc3ccccc3c2)n[nH]1
Mus musculus [1]
  Change: inactive

## Cc1c(Cc2ccc3ccccc3c2)n[nH]c1O
Mus musculus [4]
  Change: inactive

## Oc1cc(CSc2nc3ccccc3s2)no1
Mus musculus [1]
  Change: inactive

## Oc1[nH]nc(C(F)(F)F)c1Cc1ccc2nccnc2c1
Mus musculus [2]
  Change: -27%

## Cc1n[nH]c(O)c1Cc1ccc2ccccc2c1
Mus musculus [3]
  Change: -42%
Mus musculus [2]
  Change: -31%

## Cc1o[nH]c(=O)c1Cc1ccccc1
Mus musculus [1]
  Change: inactive

## Oc1[nH]nc(C(F)(F)F)c1Cc1ccc2c(Br)cccc2c1
Mus musculus [2]
  Change: -22%

## Oc1cc(CSc2nc3ccccc3s2)n[nH]1
Mus musculus [1]
  Change: inactive

## Oc1[nH]nc(C(F)(F)F)c1Cc1ccc2sccc2c1
Mus musculus [2]
  Change: -29%

## O=C(O)c1cc(-c2ccc3ccccc3c2)[nH]n1
Mus musculus [1]
  Change: inactive

## Cc1n[nH]c(O)c1Cc1ccccc1
Mus musculus [1]
  Change: inactive

## CCc1o[nH]c(=O)c1Cc1ccc2ccccc2c1
Mus musculus [4]
  Change: inactive

## Cc1[nH]oc(=O)c1Cc1ccc2ccccc2c1
Mus musculus [17]
  Change: -17%

## Cc1c(O)nnn1Cc1ccc2ccccc2c1
Mus musculus [1]
  Change: inactive
